# PREPL inhibitor – inhibits the human prolyl oligopeptidase-like enzyme | inhibition, % at 5.96 µM | AID 2751 | actives 0.68% (n = 320,000) | recombinant PREPL, fluorescence polarization activity-based probe | Q4J6C6; in the data active means inhibition above about 43%;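 further: 0% = enzyme with DMSO and 100% = wells lacking enzyme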
# Target sequence (Q4J6C6 whole entry, looked up): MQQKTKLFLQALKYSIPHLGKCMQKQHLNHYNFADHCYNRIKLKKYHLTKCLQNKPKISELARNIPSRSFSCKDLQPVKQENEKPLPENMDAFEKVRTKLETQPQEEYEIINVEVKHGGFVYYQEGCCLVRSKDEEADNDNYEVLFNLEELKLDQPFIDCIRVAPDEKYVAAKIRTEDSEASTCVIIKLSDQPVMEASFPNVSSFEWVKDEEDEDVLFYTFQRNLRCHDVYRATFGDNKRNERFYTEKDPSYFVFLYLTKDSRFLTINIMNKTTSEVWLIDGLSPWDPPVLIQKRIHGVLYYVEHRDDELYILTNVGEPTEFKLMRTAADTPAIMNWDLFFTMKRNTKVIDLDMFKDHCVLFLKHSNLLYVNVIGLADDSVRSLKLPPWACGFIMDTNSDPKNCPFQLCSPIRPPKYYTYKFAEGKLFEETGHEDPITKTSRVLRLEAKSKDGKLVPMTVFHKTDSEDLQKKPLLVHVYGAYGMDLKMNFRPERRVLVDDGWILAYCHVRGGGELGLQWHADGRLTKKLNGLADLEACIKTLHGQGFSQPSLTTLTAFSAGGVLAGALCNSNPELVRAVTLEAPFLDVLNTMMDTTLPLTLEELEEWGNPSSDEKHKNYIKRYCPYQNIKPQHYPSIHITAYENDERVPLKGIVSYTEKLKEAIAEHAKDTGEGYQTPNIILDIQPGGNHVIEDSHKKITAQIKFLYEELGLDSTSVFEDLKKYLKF
# CHOP inhibitor – CHOP inhibition in unfolded protein response | CHO-K1 CHOP-promoter luciferase, tunicamycin-induced, 15-18 h | actives 3.8% (n = 220,000) | inhibition, % at 10 µM | AID 2732;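 active means compounds that reduced the stress-induced luciferase reporter signal by more than about 70% of percent inhibition, limit read from the data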;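 further: 0% = tunicamycin plus vehicle and 100% = wells without tunicamycin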
# GRIN3A LBD mod – modulates the human NR3A ligand-binding domain. Tm shift relative to glycine control, % at 25 µM. AID 1259313. NR3A LBD differential scanning fluorimetry, Tm shift; 0% = protein alone, 100% = glycine-bound protein. actives 2.5% (n = 340,000);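 active means melting temperature shift of at least 10% of the positive control shift, at one fixed dose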
# T cruzi repl – blocks replication of Trypanosoma cruzi. T. cruzi beta-gal in NIH3T3, luminescence, 90 h. AID 1885. actives 1.4% (n = 300,000). inhibition, % (no concentration beside the values);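 active means mean inhibition across valid replicates above about 55%, limit read from the data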;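 further: signal also drops with host cell toxicity which is not excluded here; 0% = plate median of DMSO wells and 100% = zero luminescence signal; higher percent means less beta-gal luminescence so fewer parasites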
#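 Test system: β-gal T. cruzi (Tulahuen C4) inside NIH/3T3 cells / Quantity: 5,000 cells/well / Measured by: luminescence from GalScreen with 0.05% NP40, read after 60 min / Medium: DMEM plus 2% FBS / Measure: parasite load inhibition, % / Reagent: Tulahuen C4 trypomastigotes, 5000/well / Schedule: co-culture of at least 90 h after 3 h attachment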
# CSC inhib – cancer stem cell inhibition; cancer stem cell-like cells viability, luminescence; inhibition, % at 7.5 µM; actives 1.1% (n = 300,000); AID 2717; in the data active means inhibition above about 75%; tested in HMLE shEcad cells
# Beta apoptosis – beta cell apoptosis inhibition; INS-1E cytokine-induced death, ATP luminescence, 48 h; percent of positive-control rescue, neutral wells zero; protection from apoptosis, % (concentration not given with the values); actives 0.8% (n = 300,000);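 active means Every replicate reaches about 75%, or at least half do and their mean reaches it too, limit read from the data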;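 further: 0% = cytokine-treated negative control wells and 100% = positive control rescue; higher means more ATP so stronger rescue from cytokine killing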
# An asterisk follows results filed as active; ? = inconclusive; . = no result given. The list is not random: actives were taken first. Their share in the collection is about 6.7%.
SMILES,PREPL inhibitor,CHOP inhibitor,GRIN3A LBD mod,T cruzi repl,CSC inhib,Beta apoptosis
C/C(=N/NC(=O)CNC(=O)c1cccs1)c1ccc(Cl)cc1,7,.,21*,-12,9,-2
COc1ccc(N/C=C2\CCc3ccccc3C2=O)cc1,23,83*,-22,-3,3,19
CCOc1ccc2nc(NC(=O)C3CCCO3)sc2c1 (stereo unspecified),-5,-1,0,8,15,-5
CC1Cc2ccccc2N1C(=O)CSc1nnc2c(n1)[nH]c1ccc(F)cc12 (stereo unspecified),-7,48,22*,1,6,9
Cc1cc(C)cc(NS(=O)(=O)c2cccs2)c1,-2,.,-2,6,.,-8
O=C(Nc1ccccc1)Nc1ccc(Br)cc1F,2,57,12*,-24,-11,2
COc1cc2nc(N3CCN(C(=O)OCc4ccccc4)C(C(=O)NC(C)(C)C)C3)nc(N)c2cc1OC (stereo unspecified),.,10,.,.,.,.
Oc1cccc(Nc2c3ccccc3nc3ccccc23)c1,36,.,-1,70*,56,.
Brc1cccc(-c2nc3cccnc3nc2-c2cccc(Br)c2)c1,7,.,0,49,26,10
CC(=O)Nc1c(NC(C)C)c2ccccc2oc1=O,4,18,-1,-12,-5,9
O=C(/C=C/c1ccc(Cl)cc1)c1ccc([N+](=O)[O-])o1,7,.,-19,4,?,115*
CC1CCCN(C(=O)c2ccc3c(c2NCCO)C(=O)c2ccccc2C3=O)C1 (stereo unspecified),39,40,5,18,10,3
O=C(Nc1ccon1)c1ccc(N2CCCCC2)c([N+](=O)[O-])c1,3,-11,1,10,-6,7
CN(Cc1c(C(=O)N/N=C/c2ccc(O)cc2)nnn1-c1nonc1N)c1ccccc1,8,.,24*,2,5,4
Cc1ccc(NC(=S)NNC(=O)Nc2ccccc2)cc1,13,-31,1,-11,13,0
Cc1cc(C)n2nc(SCc3nnc(SCc4ccccc4C)s3)nc2n1,6,39,0,12,-24,103*
O=C1CC(N2CCN(S(=O)(=O)c3ccccc3F)CC2)C(=O)N1c1ccccc1Cl (stereo unspecified),8,.,0,.,.,-9
Oc1ccc(N=Cc2ccc(OCc3ccccc3)cc2)cc1,24,32,10*,0,6,9
C=CCN1C(=O)N/C(=C/c2ccc(N3CCOCC3)o2)C1=O,5,94*,.,48,15,109*
CCCCN1C(=O)C2Cc3c([nH]c4ccccc34)CN2C1=S (stereo unspecified),0,80*,3,17,8,-7
Cc1cccc(-c2cc(C(=O)Nc3sc(C)c(C)c3C(N)=O)c3ccccc3n2)c1,16,21,15*,29,37,18
CS(=O)(=O)c1ncc(Cl)c(C(=O)Nc2ccc(OC(F)F)cc2)n1,-22,.,2,55*,135*,?
COCCn1c(SCc2nc3ccccc3c(=O)[nH]2)nc2ccccc2c1=O,0,27,-1,3,-9,3
CCN(CC)S(=O)(=O)c1ccc(OC)c(NC(=O)C(Cc2ccccc2)N2C(=O)c3ccccc3C2=O)c1 (stereo unspecified),-13,1,.,-6,-8,-3
O=C(Nc1ccccc1)Nc1nnc(Cc2ccc([N+](=O)[O-])cc2)s1,-17,90*,16*,11,11,-5
SMILES,PREPL inhibitor,CHOP inhibitor,GRIN3A LBD mod,T cruzi repl,CSC inhib,Beta apoptosis
O=C(COc1ccccc1)Nc1nc2cc3c(cc2s1)OCCO3,3,.,2,-8,-10,-7
Cc1cnc(C(=O)OCC(=O)Nc2ccc(Br)c(C)c2)cn1,7,.,12*,.,-6,0
C/C(Cl)=C/Cc1c(C)[nH]c2ccc(C)cc2c1=O,-4,14,-8,71*,-2,-5
COc1cc(NC(=O)Nc2ccccc2)c(OC)cc1NC(=O)CN1CCCCC1,24,90*,-7,27,-5,-2
COc1cc(OC)cc(-c2sc3ccc(OC)cc3c2C#CC2(N)CCCCC2)c1,7,.,-9,.,104*,7
COc1ccc(CNC(=O)CCCn2nc(C)c([N+](=O)[O-])c2C)cc1OC,-9,15,-1,12,-7,-2
CCOC(=O)c1c(S(=O)(=O)NCC(C)c2ccccc2)c(C)n(C)c1C (stereo unspecified),15,.,1,12,-9,-7
CC(C)(CO)CNC1CCCN(C2Cc3ccccc3C2)C1 (stereo unspecified),11,.,2,66*,-11,.
Cc1ccccc1C(C(=O)NC1CCCC1)N(C(=O)CNC(=O)c1ccco1)c1cccnc1 (stereo unspecified),6,-3,.,14,0,-3
CN(CC(=O)Nc1ccc(OC(F)(F)F)cc1)C(=O)/C=C/c1cc2c(cc1[N+](=O)[O-])OCO2,19,.,4,.,17,0
COc1cc(F)cc(-c2ccc3c(c2)c(-c2cccs2)c(-c2cc(OC)cc(OC)c2)n3C)c1,13,.,0,.,?,1
CC(C)NC(=S)NNC(=O)C12CC3CC(CC(C3)C1)C2,7,22,11*,-8,-2,-2
CC(C)(C)c1ccc(-c2cc(C(=O)NNC(=O)Nc3ccccc3)c3ccccc3n2)cc1,8,94*,12*,0,5,16
CCOc1cc(/C=C(/C#N)c2nc3ccccc3[nH]2)ccc1OCc1ccc(C(=O)O)o1,59*,8,-4,-12,-6,0
Nc1c(C=C2C=CC(=O)C=C2)c(=O)nc2snc(SCc3ccccc3)n12,3,6,18*,15,48,-3
O=C(C(Sc1ccccc1)c1ccc(Br)cc1)N1CCOCC1 (stereo unspecified),-5,10,0,4,-9,0
O=C(Nc1cc2c(cc1Cl)-c1ccc([N+](=O)[O-])cc1C2=NO)C(F)(F)F,.,.,3,.,.,.
O=C(c1cnn2c(C(F)(F)F)cc(-c3cccs3)nc12)N1CCOCC1,-5,13,-1,7,-12,1
Nc1cc(=O)[nH]c(=O)n1CCc1ccccc1,7,.,0,-9,-8,-7
Fc1ccc(-n2cc(CNCCc3cccnc3)c(-c3ccccc3Cl)n2)cc1,-35,31,-1,13,-5,5
O=C(c1ccc(N2CCN(C(=O)c3cccc(F)c3)CC2)cc1)c1cccc(F)c1,16,.,4,22,8,5
CCN(CC(=O)NCc1ccc(F)cc1)C(=O)C1CCN(S(=O)(=O)c2ccc(C(C)C)cc2)CC1,.,.,0,.,.,.
CC(C)Oc1ccccc1/C=N/Nc1ccccc1[N+](=O)[O-],10,76*,-7,30,39,61
CCCCC(=O)N1C/C=C\C(c2ccc(OC)cc2)N(Cc2ccc(F)cc2)C(=O)[C@H]1Cc1ccccc1 (stereo partly specified),36,13,-2,64*,37,99*
O=C(NNc1nc2ccccc2s1)c1ccccc1F,-1,8,-4,-7,0,7
COc1ccc(Cc2nnc(SCC(=O)NC3CCCC3)o2)cc1,15,-4,19*,-12,6,-4

# Compound activity deposited in PubChem by several laboratories.
